Data from article PMC4304478 (Journal of the American Chemical Society, 2014).
*1 amine or outer side, *2 acyl side, *3 side chain or, on linkers, in order; H or OH if unused. Bridges are numbered along the chain shown (N, C = ends). Roman numbers before positions name the chains, in order. Where no end group is shown, it is not given here. [ ]: non-standard residue; d: D form. X1 = O=C(NCCCOCCCCOCCCNC(=O)c1ccc(/C=N/OCC(=O)[*:2])cc1)c1ccc(/C=N/OCC(=O)[*:1])cc1; Dap = NC[C@H](N)C(=O)O

What was measured:
MDA-MB-231 cells = test: Cell proliferation assay; format: cell-based, human; conditions: varying concentrations, 12–72 h, Cell Counting Kit-8; relative to cilengitide
Procedure, shortened: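 MDA-MB-231 cells exposed to varying concentrations of test knottins or a reference compound for 12–72 h. Proliferation was read out as […] activity in living cells with the CCK-8 kit. Concentration–response was read at 72 h, and the time course used 1 μM protein. Values are expressed relative to an untreated control.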

[1] = target: integrin receptors (αvβ5) expressed on MDA-MB-231 cells (Homo sapiens, UniProt P06756+P18084); test: Competition binding assay with Alexa488-2.5F on MDA-MB-231 cells; conditions: from competition IC50 values
Sequence of integrin receptors (αvβ5) expressed on MDA-MB-231 cells (P06756 891-1048): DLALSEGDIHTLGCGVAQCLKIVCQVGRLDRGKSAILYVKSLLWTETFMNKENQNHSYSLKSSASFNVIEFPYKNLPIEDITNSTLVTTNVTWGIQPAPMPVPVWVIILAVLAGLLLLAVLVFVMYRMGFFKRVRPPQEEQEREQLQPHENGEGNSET
Sequence of integrin receptors (αvβ5) expressed on MDA-MB-231 cells (P18084 24-799): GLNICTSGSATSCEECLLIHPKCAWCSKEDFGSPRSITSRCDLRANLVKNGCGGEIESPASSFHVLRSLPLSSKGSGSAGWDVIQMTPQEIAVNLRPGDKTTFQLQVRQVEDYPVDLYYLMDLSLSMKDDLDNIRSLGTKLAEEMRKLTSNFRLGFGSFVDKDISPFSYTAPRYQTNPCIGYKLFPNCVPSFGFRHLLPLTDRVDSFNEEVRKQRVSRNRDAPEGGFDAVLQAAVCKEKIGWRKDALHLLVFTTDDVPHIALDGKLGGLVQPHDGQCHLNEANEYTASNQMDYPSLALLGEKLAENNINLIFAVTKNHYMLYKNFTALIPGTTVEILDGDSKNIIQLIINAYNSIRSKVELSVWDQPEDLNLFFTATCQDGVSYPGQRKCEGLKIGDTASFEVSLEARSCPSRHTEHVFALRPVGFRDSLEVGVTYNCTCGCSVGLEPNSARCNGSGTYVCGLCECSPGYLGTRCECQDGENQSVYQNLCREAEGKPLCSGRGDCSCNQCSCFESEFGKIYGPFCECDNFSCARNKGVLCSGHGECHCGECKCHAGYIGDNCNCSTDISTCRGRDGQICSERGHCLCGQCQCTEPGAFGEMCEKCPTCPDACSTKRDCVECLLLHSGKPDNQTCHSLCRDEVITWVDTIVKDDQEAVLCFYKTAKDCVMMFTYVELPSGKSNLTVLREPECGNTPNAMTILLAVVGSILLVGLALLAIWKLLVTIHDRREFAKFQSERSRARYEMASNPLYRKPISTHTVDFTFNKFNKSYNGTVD
Sequence of integrin receptors (αvβ5) expressed on MDA-MB-231 cells (P06756 31-889): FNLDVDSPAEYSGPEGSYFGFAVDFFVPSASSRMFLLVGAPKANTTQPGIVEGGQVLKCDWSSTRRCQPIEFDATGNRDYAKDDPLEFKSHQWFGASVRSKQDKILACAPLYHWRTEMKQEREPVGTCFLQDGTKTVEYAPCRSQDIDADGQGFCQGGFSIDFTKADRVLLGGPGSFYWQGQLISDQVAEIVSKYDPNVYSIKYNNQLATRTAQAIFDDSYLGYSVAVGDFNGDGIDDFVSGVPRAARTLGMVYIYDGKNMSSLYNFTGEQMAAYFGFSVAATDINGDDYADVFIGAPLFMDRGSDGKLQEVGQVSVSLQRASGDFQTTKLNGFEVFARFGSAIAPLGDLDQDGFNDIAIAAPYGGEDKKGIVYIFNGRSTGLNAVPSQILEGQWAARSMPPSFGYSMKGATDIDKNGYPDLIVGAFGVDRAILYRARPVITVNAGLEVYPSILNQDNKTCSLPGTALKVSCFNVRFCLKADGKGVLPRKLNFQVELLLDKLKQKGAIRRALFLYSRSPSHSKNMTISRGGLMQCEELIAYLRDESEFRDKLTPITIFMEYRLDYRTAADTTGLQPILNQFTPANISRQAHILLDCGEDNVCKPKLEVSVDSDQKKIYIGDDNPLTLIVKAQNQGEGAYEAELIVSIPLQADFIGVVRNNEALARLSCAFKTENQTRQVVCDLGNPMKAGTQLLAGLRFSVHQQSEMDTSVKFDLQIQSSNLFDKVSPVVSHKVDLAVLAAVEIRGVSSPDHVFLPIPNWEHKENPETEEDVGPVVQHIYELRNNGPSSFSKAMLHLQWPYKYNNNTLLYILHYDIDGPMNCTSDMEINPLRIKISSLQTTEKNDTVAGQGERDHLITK

Substance: I: GCPRPRGDNPPLTC[Dap]QDSDCLAGCVCGPNGFCG-NH2 / II: GCPRPRGDNPPLTC[Dap]QDSDCLAGCVCGPNGFCG-NH2 (disulfide I:2-I:24, I:14-I:26, I:20-I:32, II:2-II:24, II:14-II:26, II:20-II:32; linker I:15-II:15 via X1) [D2.5F_1]
- Inhibition of MDA-MB-231 cell proliferation (MDA-MB-231 cells): significantly more potent
- Increase in relative binding affinity compared with cilengitide [1]: 500 fold
- Increase in relative binding affinity compared with the knottin monomer [1]: 60 fold
